Measurements published in ChEMBL document CHEMBL1123657, “Anthrapyrazole anticancer agents. Synthesis and structure-activity relationships against murine leukemias” (J Med Chem, 1987).

Key:
L1210 [1] = experiment: Compound was tested in vitro against murine L1210 leukemia; IA means inactive.; format: functional, cell-based, Mus musculus
P388 [2] = experiment: Optimal dose per injection in mg/kg required to inhibit growth of P388 leukemia cells in mice; format: functional, Mus musculus
In short: (§1)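 P388 leukemia implanted ip in mice; drug given ip on days 1 and 5 (ip/ip; D1,5), dosed in mg/kg per injection. Read-out is treated/control (T/C, %) with cures counted, reported at the optimal dose.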

P388 [3] = experiment: Inhibition of P388 leukemia cells in mice, measured as percent treated to the control values with the number of 30 day survivors; format: functional, Mus musculus; in short: as §1
P388 [4] = experiment: Activity against P388 leukemia cells in mice, by intraperitoneal dosing and net log tumor cell kill was reported; format: functional, Mus musculus
L1210 [5] = experiment: Tested in vitro against murine L1210 leukemia.; format: functional, cell-based; details: Mus musculus
B16 [6] = experiment: Optimal dose per injection in mg/kg required to inhibit growth of murine B-16 melanoma in vivo; format: functional, Mus musculus
In short: (§2)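 Murine B-16 melanoma in vivo: tumor implanted ip, compound given ip on days 1–9 (ip/ip; D1–9), dosed as mg/kg per injection. Activity expressed as T/C (%) plus number of cures, taken at the optimal dose.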

B16 [7] = experiment: Tested for activity against murine B-16 melanoma in mice and percent treated to the control values with the number of 60 day survivors; format: functional, Mus musculus; in short: as §2

CCN(CC)CCn1nc2c3c(c(NCCN(C)C(=O)OCc4ccccc4)ccc31)C(=O)c1c(O)ccc(O)c1-2
IC50 (L1210 [1]): Not Active

O=C(O)CCNc1ccc2c3c(nn2CCO)-c2ccccc2C(=O)c13
IC50 (L1210 [1]): Not Active
Dose (P388 [2]): 25 mg/kg
T/C (P388 [3]): 98%
Activity (P388 [4]): -1.6

CN(CCNc1ccc2c3c(nn2CCNCCO)-c2c(O)ccc(O)c2C(=O)c13)C(=O)OCc1ccccc1
IC50 (L1210 [1]): Not Active

CCN(CC)CCn1nc2c3c(c(NCCC(=O)O)ccc31)C(=O)c1ccccc1-2
IC50 (L1210 [1]): Not Active
Dose (P388 [2]): 12.5 mg/kg
T/C (P388 [3]): 117%
Activity (P388 [4]): -1.3

Cl.NCCCNc1ccc2c3c(nn2CCNCCO)-c2c(O)ccc(O)c2C(=O)c13
IC50 (L1210 [5]): 960 nM
Optimal dose (B16 [6]): 8 mg/kg
Dose (P388 [2]): 45 mg/kg
T/C (P388 [3]): 294%
Activity (P388 [4]): >6.5
T/C (B16 [7]): 338%

Cl.NCCCCCNc1ccc2c3c(nn2CCNCCO)-c2c(O)ccc(O)c2C(=O)c13
IC50 (L1210 [1]): Not Active
Dose (P388 [2]): 100 mg/kg
T/C (P388 [3]): 150%
Activity (P388 [4]): 1.5

Cl.O=C1c2ccccc2-c2nn(CCNCCO)c3ccc(NCCO)c1c23
IC50 (L1210 [5]): 750 nM
Dose (P388 [2]): 25 mg/kg
T/C (P388 [3]): 139%
Activity (P388 [4]): 0.1

CCN(CC)CCCNc1ccc2c3c(nn2CCO)-c2ccccc2C(=O)c13.Cl
IC50 (L1210 [1]): Not Active
Dose (P388 [2]): 200 mg/kg
T/C (P388 [3]): 104%
Activity (P388 [4]): -1.5

Cl.O=C1c2c(O)ccc(O)c2-c2nn(CCO)c3ccc(NCCN4CCOCC4)c1c23
IC50 (L1210 [5]): 1100 nM
Dose (P388 [2]): 400 mg/kg
T/C (P388 [3]): 122%
Activity (P388 [4]): -1.2

CCN(CC)CCCCNc1ccc2c3c(nn2CCO)-c2ccccc2C(=O)c13.Cl
IC50 (L1210 [1]): Not Active
Dose (P388 [2]): 300 mg/kg
T/C (P388 [3]): 115%
Activity (P388 [4]): -1.3

CCN(CC)CC(O)Cn1nc2c3c(c(NCCNCCO)ccc31)C(=O)c1c(O)ccc(O)c1-2.Cl (configuration not stated)
IC50 (L1210 [5]): 840 nM
Dose (P388 [2]): 12.5 mg/kg
T/C (P388 [3]): 223%
Activity (P388 [4]): 5.3

Cl.NCCCNCCCCNCCCNc1ccc2c3c(nn2CCNCCO)-c2c(O)ccc(O)c2C(=O)c13
IC50 (L1210 [1]): Not Active
Dose (P388 [2]): 12.5 mg/kg
T/C (P388 [3]): 145%
Activity (P388 [4]): 0.6

Cl.O=C1c2c(O)ccc(O)c2-c2nn(CCO)c3ccc(NCCNCCO)c1c23
IC50 (L1210 [5]): 780 nM
Optimal dose (B16 [6]): 80 mg/kg
Dose (P388 [2]): 200 mg/kg
T/C (P388 [3]): 271%
Activity (P388 [4]): 6.8
T/C (B16 [7]): 246%

Cl.O=C1c2c(O)ccc(O)c2-c2nn(CCNCCO)c3ccc(NCCN(CCO)CCO)c1c23
IC50 (L1210 [5]): 430 nM
Optimal dose (B16 [6]): 25 mg/kg
Dose (P388 [2]): 200 mg/kg
T/C (P388 [3]): 277%
Activity (P388 [4]): >6.6
T/C (B16 [7]): 342%

CN1CCN(c2ccc3c4c(nn3CCNCCO)-c3c(O)ccc(O)c3C(=O)c24)CC1.Cl
IC50 (L1210 [5]): 430 nM
Dose (P388 [2]): 12.5 mg/kg
T/C (P388 [3]): 192%
Activity (P388 [4]): 3.8

Cl.O=C1c2c(O)ccc(O)c2-c2nn(CCNCCO)c3ccc(NCCN4CCOCC4)c1c23
IC50 (L1210 [5]): 650 nM
Dose (P388 [2]): 50 mg/kg
T/C (P388 [3]): 177%
Activity (P388 [4]): 2.9

Cl.O=C1c2c(O)ccc(O)c2-c2nn(CCCNCCO)c3ccc(NCCNCCO)c1c23
IC50 (L1210 [1]): Not Active
Dose (P388 [2]): 100 mg/kg
T/C (P388 [3]): 275%
Activity (P388 [4]): >7

CCN(CC)CCNc1ccc2c3c(nn2C)-c2ccccc2C(=O)c13.Cl
IC50 (L1210 [5]): 670 nM
Dose (P388 [2]): 400 mg/kg
T/C (P388 [3]): 98%
Activity (P388 [4]): -1.5

CSCCn1nc2c3c(c(NCCNCCO)ccc31)C(=O)c1c(O)ccc(O)c1-2.Cl
IC50 (L1210 [1]): Not Active
Dose (P388 [2]): 6.25 mg/kg
T/C (P388 [3]): 140%
Activity (P388 [4]): 0.3

CN(C)CCNCCNc1ccc2c3c(nn2CC(O)CO)-c2c(O)ccc(O)c2C(=O)c13.Cl (configuration not stated)
IC50 (L1210 [5]): 2200 nM
Dose (P388 [2]): 400 mg/kg
T/C (P388 [3]): 281%
Activity (P388 [4]): 6.7

CCN(CC)CCn1nc2c3c(c(NCCNCCO)ccc31)C(=O)c1c(O)ccc(O)c1-2.Cl
IC50 (L1210 [5]): 130 nM
Optimal dose (B16 [6]): 6 mg/kg
Dose (P388 [2]): 12.5 mg/kg
T/C (P388 [3]): 264%
Activity (P388 [4]): >6.8

CCN(CC)CC(O)Cn1nc2c3c(c(NCCN)ccc31)C(=O)c1c(O)ccc(O)c1-2.Cl (configuration not stated)
IC50 (L1210 [1]): Not Active
Dose (P388 [2]): 6.25 mg/kg
T/C (P388 [3]): 262%
Activity (P388 [4]): >6.7

Cl.NCCNCCNc1ccc2c3c(nn2CCO)-c2c(O)ccc(O)c2C(=O)c13
IC50 (L1210 [1]): Not Active
Dose (P388 [2]): 200 mg/kg
T/C (P388 [3]): 174%
Activity (P388 [4]): 1.2

Cl.O=C1c2ccccc2-c2nn(CCO)c3ccc(NCCN4CCNCC4)c1c23
IC50 (L1210 [1]): Not Active
Dose (P388 [2]): 50 mg/kg
T/C (P388 [3]): 109%
Activity (P388 [4]): -1.3

Cl.NCCCCNc1ccc2c3c(nn2CCNCCO)-c2c(O)ccc(O)c2C(=O)c13
IC50 (L1210 [1]): Not Active
Dose (P388 [2]): 100 mg/kg
T/C (P388 [3]): 173%
Activity (P388 [4]): 3.4

COCCn1nc2c3c(c(NCCN)ccc31)C(=O)c1c(O)ccc(O)c1-2.Cl
IC50 (L1210 [1]): Not Active
Dose (P388 [2]): 50 mg/kg
T/C (P388 [3]): 127%
Activity (P388 [4]): -0.6

CCN(CC)CCCCCCCNc1ccc2c3c(nn2CCO)-c2ccccc2C(=O)c13.Cl
IC50 (L1210 [1]): Not Active
Dose (P388 [2]): 100 mg/kg
T/C (P388 [3]): 98%
Activity (P388 [4]): -1.6

Cl.Cn1nc2c3c(c(NCCNCCO)ccc31)C(=O)c1ccccc1-2
IC50 (L1210 [5]): 710 nM
Dose (P388 [2]): 100 mg/kg
T/C (P388 [3]): 136%
Activity (P388 [4]): -0.2

Cl.NCCCn1nc2c3c(c(NCCNCCO)ccc31)C(=O)c1c(O)ccc(O)c1-2
IC50 (L1210 [5]): 160 nM
Optimal dose (B16 [6]): 6.25 mg/kg
Dose (P388 [2]): 50 mg/kg
Activity (P388 [4]): >6.6
T/C (B16 [7]): 375%

Cl.NCCNc1ccc2c3c(nn2CCO)-c2c(O)ccc(O)c2C(=O)c13
IC50 (L1210 [5]): 480 nM
Dose (P388 [2]): 100 mg/kg
T/C (P388 [3]): 196%
Activity (P388 [4]): 6.8

CCN(CC)CCCCNc1ccc2c3c(nn2CCN(CC)CC)-c2ccccc2C(=O)c13.Cl
IC50 (L1210 [5]): 620 nM
Dose (P388 [2]): 25 mg/kg
T/C (P388 [3]): 107%
Activity (P388 [4]): -1.4

Cl.O=C1c2ccccc2-c2nn(CCO)c3ccc(NCCN4CCOCC4)c1c23
IC50 (L1210 [1]): Not Active
Dose (P388 [2]): 25 mg/kg
T/C (P388 [3]): 100%
Activity (P388 [4]): -1.5

CCN(CC)CCn1nc2c3c(c(NCCN)ccc31)C(=O)c1c(O)ccc(O)c1-2.Cl
IC50 (L1210 [5]): 46 nM
Optimal dose (B16 [6]): 3.6 mg/kg
Dose (P388 [2]): 12.5 mg/kg
T/C (P388 [3]): 280%
Activity (P388 [4]): >7.1
T/C (B16 [7]): 176%

Cl.NCCn1nc2c3c(c(NCCNCCO)ccc31)C(=O)c1c(O)ccc(O)c1-2
IC50 (L1210 [5]): 580 nM
Optimal dose (B16 [6]): 3 mg/kg
Dose (P388 [2]): 12.5 mg/kg
T/C (P388 [3]): 270%
Activity (P388 [4]): > 6.7
T/C (B16 [7]): 306%

CNCCNc1ccc2c3c(nn2CCNCCO)-c2c(O)ccc(O)c2C(=O)c13 [TELOXANTRONE]
IC50 (L1210 [5]): 140 nM
Optimal dose (B16 [6]): 1.5 mg/kg
Dose (P388 [2]): 12.5 mg/kg
Activity (P388 [4]): >6.6
T/C (B16 [7]): 357%
